Activity calls are given as the source filed them. The rule behind the calls is not given here.

Series [1] deals with Metabotropic glutamate receptor 4 (Homo sapiens, UniProt Q14833). The series is described as follows: Positive allosteric modulation of recombinant human mGlu4 receptor expressed in HEK293 cells co-expressing chimeric Gi/Gq assessed as increase in EC20 glutamate-induced calcium flux preincubated for 10 mins followed by glutamate addition measured for 3 mins by Fluo4-AM dye based fluorescence assay relative to control. The format is functional, cell-based. Background: Calcium flux is commonly read through the fluorescence of an indicator in the cells.

Series [2] concerns the target Metabotropic glutamate receptor 8 (Homo sapiens) (UniProt O00222). Briefly: Agonist activity at human mGlu8 receptor expressed in HEK293 cells co-expressing Gi/Gq assessed as increase in intracellular calcium level at 10 uM after 10 mins by Fluo4-AM dye based fluorescence assay relative to control. The format is functional, cell-based. In short, it runs like this:
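Human mGluR8 in transiently transfected HEK293 cells loaded with Fluo4-AM. Compound alone was added and fluorescence followed for 10 min. Stimulation is expressed relative to the maximal glutamate response.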

Series [3] addresses D(1A) dopamine receptor (Homo sapiens) (UniProt P21728). Briefly: Agonist activity at D1 receptor (unknown origin) at 10 uM.
The target is the same in series [4]. Briefly: Antagonist activity at D1 receptor (unknown origin) at 10 uM.
The target of series [5] is D(2) dopamine receptor (Homo sapiens) (UniProt P14416). Briefly: Agonist activity at D2L receptor (unknown origin) at 10 uM.
Series [6] has the same target. The series is described as follows: Positive allosteric modulation of D2L receptor (unknown origin) at 10 uM.
For series [7], the target named is Adenosine receptor A2a (Homo sapiens) (UniProt P29274). Briefly: Agonist activity at A2A receptor (unknown origin) at 10 uM.
Series [8] has the same target. Briefly: Positive allosteric modulation of A2A receptor (unknown origin) at 10 uM.
Series [9] shares this target. Briefly: Antagonist activity at A2A receptor (unknown origin) at 10 uM.
Series [10] deals with Glycogen synthase kinase-3 beta (Homo sapiens) (UniProt P49841). Briefly: Inhibition of GSK3beta (unknown origin) at 10 uM.
Series [11] addresses Interleukin-1 receptor-associated kinase 4 (Homo sapiens) (UniProt Q9NWZ3). The series is described as follows: Inhibition of IRAK4 (unknown origin) at 10 uM.
Series [12] deals with Metabotropic glutamate receptor 7 (Homo sapiens) (UniProt Q14831). The series is described as follows: Activity at human mGlu7 receptor expressed in HEK293 cells co-expressing Gi/Gq assessed as effect on LAP4-induced intracellular calcium level up to 10 uM after 10 mins by Fluo4-AM dye based fluorescence assay. The format is functional, cell-based. In short, it runs like this: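 Human mGluR7 in transfected HEK293 cells loaded with Fluo4-AM. Compound was added for 10 min, followed by L-AP4 at EC20 or EC80 in place of glutamate, and calcium fluorescence was recorded for 3 min. Results are from at least two or three independent experiments.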

A short description of series [13]: Activity at COMT (unknown origin) up to 10 uM. The format is ADME. The conditions noted are these: human.
Series [14] can be described thus: Cmax in Sprague-Dawley rat at 1 mg/kg, iv administered as single dose by LC-MS/MS analysis. Also noted: dose 1 mg/kg, route intravenous. Conditions: in vivo. The format is ADME, organism-based.
Series [15] relates to Mus musculus. Briefly: Volume of distribution in C57BL/6 mouse at 2 mg/kg, iv administered as single dose by LC-MS/MS analysis. The format is ADME, organism-based. The conditions noted are these: in vivo. In short, it runs like this: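 Single intravenous dose: rats 1 mg/kg, mice 2 mg/kg. Plasma concentration–time data yielded Cmax, t1/2, AUC0−∞, plasma clearance and volume of distribution. Values are mean ±SEM of 3 animals.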

The nature of series [16]: Ratio of drug level in Sprague-Dawley rat brain to plasma at 1 mg/kg, iv after 1 hr post dose administered as single dose by LC-MS/MS analysis. The format is ADME, organism-based. Conditions: read-out: BPR. In short, it runs like this: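 Single iv dose, 1 mg/kg in rat or 2 mg/kg in mouse; plasma PK parameters derived; brain/plasma ratio taken at 1 h postdose (rat) or 30 min postdose (mouse). Mean of 3 rats; 2 mice for mouse Cmax and brain/plasma.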

Series [17] can be described thus: Cmax in Sprague-Dawley rat plasma at 10 mg/kg, ip administered as single dose by LC-MS/MS analysis. Also noted: dose 10 mg/kg, route intraperitoneal. The format is ADME, organism-based. In short, it runs like this: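 Rats dosed ip at 10 or 30 mg/kg. Plasma Cmax, Tmax, half-life and AUC0–inf were determined. Brain concentration was measured 30 min postdose, and brain/plasma ratio was taken at 30 min. Values are the mean (±SEM) of 3 rats.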

A short description of series [18]: Cmax in Sprague-Dawley rat plasma at 10 mg/kg, po administered as single dose by LC-MS/MS analysis. The format is ADME, organism-based. Also noted: dose 10 mg/kg, route oral. In short, it runs like this: (§1)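 Rats given a single oral dose of 10 mg/kg. The first plasma sample was taken at 15 min, and sampling continued to 24 h postdose. Brain was sampled at 30 min. Values are the mean (±SEM) of 3 rats.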

Series [19] in a line: Tmax in Sprague-Dawley rat plasma at 30 mg/kg, ip administered as single dose by LC-MS/MS analysis. The format is ADME, organism-based. In short, it runs like this: (§2)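 Single-dose plasma PK after ip (10 or 30 mg/kg) or oral (10 mg/kg) dosing in rats, and oral 10 mg/kg dosing in mice. […] Values are mean ±SEM of 3 rats or 2 mice.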
A short description of series [20]: Tmax in C57BL/6 mouse plasma at 10 mg/kg, po administered as single dose by LC-MS/MS analysis. The format is ADME, organism-based. In short, it runs like this:
as §2

Series [21] in a line: Drug uptake in Sprague-Dawley rat brain at 10 mg/kg, po after 30 mins post dose administered as single dose by LC-MS/MS analysis. The format is ADME, organism-based. The conditions noted are these: read-out: Drug uptake. In short, it runs like this: as §1
Series [22] can be described thus: Ratio of drug level in C57BL/6 mouse brain to plasma at 10 mg/kg, po after 30 mins post dose administered as single dose by LC-MS/MS analysis. Conditions: read-out: BPR. The format is ADME, organism-based. In short, it runs like this: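 Single dose ip (10 or 30 mg/kg, rat) or oral (10 mg/kg, rat or mouse); plasma Cmax, Tmax, half-life, AUC0−inf derived; brain concentration and brain/plasma ratio at 30 min postdose. Mean of 3 rats or 2 mice.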

Series [23] is described as follows: Ratio of drug uptake in Sprague-Dawley rat brain at 10 mg/kg, ip to EC50 for rat mGlu4 receptor expressed in HEK293 cells. In short, it runs like this:
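Rats received a single ip or oral dose. Brain concentration was measured 30 min postdose, mean of 3 rats, and divided by the EC50 measured in cell lines overexpressing rat mGluR4.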

A short description of series [24]: Protein binding in Sprague-Dawley rat brain at 10 uM by rapid equilibrium dialysis. The format is ADME, tissue-based. Conditions: read-out: PB (converted).
Series [25] relates to Mus musculus. Briefly: Anti-parkinson's activity in C57BL/6 mouse assessed as brain concentration required for reversal of haloperidol-induced catalepsy at 30 mg/kg, ip after 40 mins. The format is functional.
A short description of series [26]: Plasma concentration in Sprague-Dawley rat at 30 mg/kg, ip after 240 mins. The format is ADME, organism-based. In short, it runs like this:
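Rats dosed 30 mg/kg ip; plasma sampled over time, brain measured at 30 and 60 min; brain/plasma ratio averaged over 30 and 60 min.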

A short description of series [27]: Drug uptake in Sprague-Dawley rat brain at 30 mg/kg, ip after 240 mins. Conditions: read-out: Drug uptake. The format is ADME, organism-based.
The nature of series [28]: Drug uptake in Sprague-Dawley rat brain at 10 mg/kg, po after 60 mins post dose administered as single dose by LC-MS/MS analysis. The format is ADME, organism-based. The conditions noted are these: read-out: Drug uptake. In short, it runs like this: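 Rats given a single oral dose of 10 mg/kg. Brain concentrations were measured at 30, 60 and 90 min postdose, and brain AUC0–inf was determined. Values are the mean of three rats. Lower limit of quantification was 1 ng/mL.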

Series [29] deals with Rattus norvegicus. Briefly: Toxicity in 6-OHDA induced parkinsonian motor deficit Sprague-Dawley rat model assessed as induction of overacting rearing behavior up to 30 mg/kg, ip in presence of L-dopa. The format is organism-based. The conditions noted are these: in vivo.

Sequence of Adenosine receptor A2a (Homo sapiens) (P29274 whole entry): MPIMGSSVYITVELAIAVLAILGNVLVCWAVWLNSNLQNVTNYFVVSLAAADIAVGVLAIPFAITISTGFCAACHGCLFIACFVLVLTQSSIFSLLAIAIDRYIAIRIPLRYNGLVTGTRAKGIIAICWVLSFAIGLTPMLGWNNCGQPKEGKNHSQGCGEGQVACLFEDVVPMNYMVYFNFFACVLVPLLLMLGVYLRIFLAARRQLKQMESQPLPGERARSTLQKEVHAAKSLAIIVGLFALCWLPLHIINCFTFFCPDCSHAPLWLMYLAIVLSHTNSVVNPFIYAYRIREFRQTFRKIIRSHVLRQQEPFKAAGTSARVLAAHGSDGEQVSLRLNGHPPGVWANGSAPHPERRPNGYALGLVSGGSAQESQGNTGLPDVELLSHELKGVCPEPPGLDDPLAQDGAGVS
Sequence of D(2) dopamine receptor (Homo sapiens) (P14416 whole entry): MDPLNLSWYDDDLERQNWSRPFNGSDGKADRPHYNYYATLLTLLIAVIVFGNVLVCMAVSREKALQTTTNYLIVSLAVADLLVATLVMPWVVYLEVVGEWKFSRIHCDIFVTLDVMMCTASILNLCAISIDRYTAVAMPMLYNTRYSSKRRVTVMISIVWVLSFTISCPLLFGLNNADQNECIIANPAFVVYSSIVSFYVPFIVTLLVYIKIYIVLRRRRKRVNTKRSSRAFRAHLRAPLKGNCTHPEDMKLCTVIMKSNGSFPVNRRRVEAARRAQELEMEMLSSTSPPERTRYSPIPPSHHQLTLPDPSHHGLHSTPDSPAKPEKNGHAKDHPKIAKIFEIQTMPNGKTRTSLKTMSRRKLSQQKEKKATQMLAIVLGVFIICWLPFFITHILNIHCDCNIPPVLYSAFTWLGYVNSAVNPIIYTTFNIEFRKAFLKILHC
Sequence of D(1A) dopamine receptor (Homo sapiens) (P21728 whole entry): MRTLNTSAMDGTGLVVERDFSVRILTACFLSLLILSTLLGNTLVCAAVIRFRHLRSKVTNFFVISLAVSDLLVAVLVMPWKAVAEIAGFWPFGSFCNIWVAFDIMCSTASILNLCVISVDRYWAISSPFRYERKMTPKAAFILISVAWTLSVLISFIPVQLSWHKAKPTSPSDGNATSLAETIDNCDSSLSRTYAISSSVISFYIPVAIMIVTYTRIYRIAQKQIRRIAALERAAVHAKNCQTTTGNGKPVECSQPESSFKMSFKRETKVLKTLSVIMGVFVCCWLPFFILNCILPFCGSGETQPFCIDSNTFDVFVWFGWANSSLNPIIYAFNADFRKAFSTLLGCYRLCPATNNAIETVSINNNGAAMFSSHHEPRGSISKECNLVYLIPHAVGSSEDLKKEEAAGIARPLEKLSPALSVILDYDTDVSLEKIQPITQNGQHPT
Sequence of Glycogen synthase kinase-3 beta (Homo sapiens) (P49841 whole entry, looked up): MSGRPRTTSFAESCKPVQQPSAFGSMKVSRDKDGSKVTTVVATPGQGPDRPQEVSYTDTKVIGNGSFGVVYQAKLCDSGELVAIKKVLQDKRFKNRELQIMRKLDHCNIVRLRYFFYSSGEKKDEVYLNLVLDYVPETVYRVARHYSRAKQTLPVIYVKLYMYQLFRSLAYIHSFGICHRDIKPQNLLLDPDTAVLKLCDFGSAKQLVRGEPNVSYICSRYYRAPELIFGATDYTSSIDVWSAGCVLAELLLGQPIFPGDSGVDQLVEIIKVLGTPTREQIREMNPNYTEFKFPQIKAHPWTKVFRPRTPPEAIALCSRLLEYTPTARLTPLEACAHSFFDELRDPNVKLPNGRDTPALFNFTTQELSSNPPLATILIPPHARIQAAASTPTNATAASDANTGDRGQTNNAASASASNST
Sequence of Interleukin-1 receptor-associated kinase 4 (Homo sapiens) (Q9NWZ3 whole entry): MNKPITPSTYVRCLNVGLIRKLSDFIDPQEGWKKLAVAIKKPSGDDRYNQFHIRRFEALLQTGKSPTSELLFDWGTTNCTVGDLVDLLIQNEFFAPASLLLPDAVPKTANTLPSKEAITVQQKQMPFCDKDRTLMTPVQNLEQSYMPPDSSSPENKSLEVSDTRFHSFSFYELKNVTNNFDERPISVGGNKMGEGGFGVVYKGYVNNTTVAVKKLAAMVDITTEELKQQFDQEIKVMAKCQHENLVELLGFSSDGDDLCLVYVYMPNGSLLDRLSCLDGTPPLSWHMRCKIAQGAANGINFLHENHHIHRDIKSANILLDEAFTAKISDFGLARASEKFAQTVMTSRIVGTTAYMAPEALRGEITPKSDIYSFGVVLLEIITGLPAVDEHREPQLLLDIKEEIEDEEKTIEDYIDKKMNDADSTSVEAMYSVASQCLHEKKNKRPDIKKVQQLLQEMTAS
Sequence of Metabotropic glutamate receptor 8 (Homo sapiens) (O00222 whole entry): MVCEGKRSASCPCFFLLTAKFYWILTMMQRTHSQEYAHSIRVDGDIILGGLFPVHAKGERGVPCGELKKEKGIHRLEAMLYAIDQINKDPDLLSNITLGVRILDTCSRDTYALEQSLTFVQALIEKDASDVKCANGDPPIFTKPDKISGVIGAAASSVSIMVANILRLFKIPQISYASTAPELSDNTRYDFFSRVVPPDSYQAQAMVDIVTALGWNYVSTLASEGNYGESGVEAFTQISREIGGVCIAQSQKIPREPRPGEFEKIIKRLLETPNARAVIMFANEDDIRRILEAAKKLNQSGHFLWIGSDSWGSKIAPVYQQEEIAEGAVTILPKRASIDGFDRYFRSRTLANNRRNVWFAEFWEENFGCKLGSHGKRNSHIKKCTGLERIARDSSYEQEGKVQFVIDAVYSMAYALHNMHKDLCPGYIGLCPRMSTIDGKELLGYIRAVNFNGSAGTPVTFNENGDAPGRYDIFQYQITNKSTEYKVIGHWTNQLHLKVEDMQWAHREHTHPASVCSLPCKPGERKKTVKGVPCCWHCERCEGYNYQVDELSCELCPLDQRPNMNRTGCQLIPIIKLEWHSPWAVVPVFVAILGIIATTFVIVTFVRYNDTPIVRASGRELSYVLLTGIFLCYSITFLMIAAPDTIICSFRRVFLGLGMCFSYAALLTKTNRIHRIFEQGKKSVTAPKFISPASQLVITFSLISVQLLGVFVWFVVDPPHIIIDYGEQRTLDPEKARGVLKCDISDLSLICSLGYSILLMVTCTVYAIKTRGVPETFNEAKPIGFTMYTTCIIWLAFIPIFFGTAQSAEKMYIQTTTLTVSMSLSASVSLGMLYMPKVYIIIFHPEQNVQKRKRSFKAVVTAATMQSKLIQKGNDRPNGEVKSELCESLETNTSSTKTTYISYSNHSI
Sequence of Metabotropic glutamate receptor 7 (Homo sapiens) (Q14831 whole entry): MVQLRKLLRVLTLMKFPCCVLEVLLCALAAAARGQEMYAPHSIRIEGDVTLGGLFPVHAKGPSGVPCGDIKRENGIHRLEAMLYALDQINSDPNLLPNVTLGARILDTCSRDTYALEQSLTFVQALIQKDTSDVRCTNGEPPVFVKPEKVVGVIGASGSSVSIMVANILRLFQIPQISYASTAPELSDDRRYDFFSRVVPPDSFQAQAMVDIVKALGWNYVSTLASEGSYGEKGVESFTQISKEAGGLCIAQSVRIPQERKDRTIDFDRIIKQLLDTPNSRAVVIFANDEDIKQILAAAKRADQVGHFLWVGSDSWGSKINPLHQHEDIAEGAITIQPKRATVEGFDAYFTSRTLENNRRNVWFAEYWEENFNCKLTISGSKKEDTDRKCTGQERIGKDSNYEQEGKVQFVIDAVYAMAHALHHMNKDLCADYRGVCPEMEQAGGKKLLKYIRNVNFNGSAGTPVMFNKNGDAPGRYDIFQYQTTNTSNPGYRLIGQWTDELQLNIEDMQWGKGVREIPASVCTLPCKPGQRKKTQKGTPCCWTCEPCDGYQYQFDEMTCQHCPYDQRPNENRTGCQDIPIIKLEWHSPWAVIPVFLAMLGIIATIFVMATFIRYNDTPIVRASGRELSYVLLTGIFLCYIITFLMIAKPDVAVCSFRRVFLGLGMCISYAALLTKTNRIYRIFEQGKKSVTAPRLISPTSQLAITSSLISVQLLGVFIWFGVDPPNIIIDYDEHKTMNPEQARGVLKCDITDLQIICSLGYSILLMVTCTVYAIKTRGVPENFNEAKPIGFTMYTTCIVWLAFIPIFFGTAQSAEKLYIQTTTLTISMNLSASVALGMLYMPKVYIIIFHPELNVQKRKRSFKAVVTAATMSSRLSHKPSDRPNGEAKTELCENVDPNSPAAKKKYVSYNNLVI
Sequence of Metabotropic glutamate receptor 4 (Q14833 whole entry): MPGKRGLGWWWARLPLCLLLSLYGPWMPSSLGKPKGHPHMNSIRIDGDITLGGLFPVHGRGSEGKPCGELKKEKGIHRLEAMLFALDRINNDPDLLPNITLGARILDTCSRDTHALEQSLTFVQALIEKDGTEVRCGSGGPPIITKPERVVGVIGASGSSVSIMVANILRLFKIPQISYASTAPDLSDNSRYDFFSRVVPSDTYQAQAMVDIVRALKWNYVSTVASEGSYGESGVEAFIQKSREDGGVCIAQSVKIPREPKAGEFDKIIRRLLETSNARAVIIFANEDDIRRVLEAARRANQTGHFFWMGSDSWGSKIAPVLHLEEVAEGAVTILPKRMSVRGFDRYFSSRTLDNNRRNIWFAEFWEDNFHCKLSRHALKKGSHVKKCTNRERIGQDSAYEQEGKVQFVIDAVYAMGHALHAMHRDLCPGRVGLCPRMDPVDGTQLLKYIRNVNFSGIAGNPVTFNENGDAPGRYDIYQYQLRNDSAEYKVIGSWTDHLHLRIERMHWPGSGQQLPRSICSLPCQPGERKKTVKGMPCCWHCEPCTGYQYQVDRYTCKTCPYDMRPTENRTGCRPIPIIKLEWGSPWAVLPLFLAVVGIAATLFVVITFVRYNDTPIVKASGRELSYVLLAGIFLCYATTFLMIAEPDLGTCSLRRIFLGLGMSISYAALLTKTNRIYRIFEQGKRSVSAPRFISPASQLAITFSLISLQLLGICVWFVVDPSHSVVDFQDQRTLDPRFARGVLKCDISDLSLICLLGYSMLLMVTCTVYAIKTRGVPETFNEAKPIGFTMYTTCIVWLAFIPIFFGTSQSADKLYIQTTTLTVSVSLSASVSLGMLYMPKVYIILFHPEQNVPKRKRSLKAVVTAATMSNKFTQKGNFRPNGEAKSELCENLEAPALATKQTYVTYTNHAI

Take `O/N=c1\cc(-c2cc3cccn3cn2)oc2ccc(OCCN3CCOCC3)cc12` [listing 1 of 2 here]: in series [1], the Emax (commonly the size of the effect at its maximum, as opposed to the concentration needed) was determined as 77%. Also, the Activity in series [2] worked out at 23%. For the same compound, the outcome in series [3], in series [4], in series [5], in series [6], in series [7] and in [8] was inactive. Moreover, the result in series [9] and in series [12] was inactive. Further, the inhibition entry in series [10] and in series [11] was “inactive” throughout.

Turning to `O/N=c1\cc(-c2cc3cccn3cn2)oc2ccc(OCCN3CCOCC3)cc12` [listing 2 of 2 here], the results for the Activity entry in series [13] and in [29] were “Not Active” and “Non-Toxic”, respectively. Besides, the Cmax (as a rule, the maximum level reached in the sampled fluid or tissue) turned out to be 444 ng/mL in series [14], 1500 ng/mL in series [17] and 135 ng/mL in [18]. Also, in series [15], the Vd – broadly, the apparent volume that relates the amount in the body to the concentration in plasma or blood – came to 6 L/kg. The Kp at 1 h in series [16] stood at 3.3. Moreover, the Tmax (as a rule, the time at which the peak concentration occurs) in series [19] is 15 min; in series [20], 30 min. In addition, in series [21], the concentration at 0.5 h amounted to 454 ng/g. Besides, in series [22], the Kp at 0.5 h turned out to be 1.7. Further, in [23], the Ratio is given as 3.6. The fraction unbound at 10 µM in series [24] is 0.0076. Besides, the fEC50 in series [25] is 5 nM. For the same compound, the concentration at 4 h in series [26] stood at 99 ng/mL; in series [27], 322 ng/g. In addition, the concentration at 1 h in [28] came out at 262 ng/g.

Values taken from ChEMBL document CHEMBL4017520, “Discovery, Structure-Activity Relationship, and Antiparkinsonian Effect of a Potent and Brain-Penetrant Chemical Series of Positive Allosteric Modulators of Metabotropic Glutamate Receptor 4” (J Med Chem, 2017).
